Results taken from ChEMBL document CHEMBL1152806, “Discovery of a potent, selective, and orally efficacious pyrimidinooxazinyl bicyclooctaneacetic acid diacylglycerol acyltransferase-1 inhibitor” (J Med Chem, 2009).
≈ marks a conversion by molar mass, not a printed value. Calls of active or inactive are those of the source. The rule behind the calls is not given here.

Experiments:
Plasma [1] = assay: Fraction unbound in rat plasma by LC-UVMS; format: ADME, cell-free
Procedure, shortened: (§1)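 Equilibrium dialysis in plasma of the relevant species at 37 °C; free and bound drug quantified by LC-UVMS; reported as % free.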

[2] = Volume of distribution at steady state in rat at 1 to 3 mg/kg; format: ADME, organism-based; parameters: dose 1-3 mg/kg; conditions: in vivo, read-out: Vdss
[3] = Bioavailability in rat at 1 to 3 mg/kg; format: ADME, organism-based; conditions: in vivo
[4] = Half life in dog at 1 to 3 mg/kg, po; format: ADME, organism-based, Canis lupus familiaris; parameters: dose 1-3 mg/kg, route oral; conditions: in vivo
[5] = Apparent permeability from basolateral to apical side in MDCK cells at 10 uM; format: ADME, cell-based, Canis lupus familiaris; conditions: dog, read-out: permeability
Procedure, shortened: (§2)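 Cultured MDCK cells incubated with compound at 10 µM; apparent permeability (Papp, ×10^-6 cm/s) measured in both apical-to-basolateral and basolateral-to-apical directions.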

Hepatocyte = assay: Metabolic stability in human hepatocytes assessed as conversion to acyl glucuronide form after 2 hrs; format: ADME, cell-based
CYP3A4 = CYP3A4 (Homo sapiens, UniProt P08684); assay: Inhibition of CYP3A4 at 30 uM; format: ADME
CYP3A4, sequence (P08684 whole entry): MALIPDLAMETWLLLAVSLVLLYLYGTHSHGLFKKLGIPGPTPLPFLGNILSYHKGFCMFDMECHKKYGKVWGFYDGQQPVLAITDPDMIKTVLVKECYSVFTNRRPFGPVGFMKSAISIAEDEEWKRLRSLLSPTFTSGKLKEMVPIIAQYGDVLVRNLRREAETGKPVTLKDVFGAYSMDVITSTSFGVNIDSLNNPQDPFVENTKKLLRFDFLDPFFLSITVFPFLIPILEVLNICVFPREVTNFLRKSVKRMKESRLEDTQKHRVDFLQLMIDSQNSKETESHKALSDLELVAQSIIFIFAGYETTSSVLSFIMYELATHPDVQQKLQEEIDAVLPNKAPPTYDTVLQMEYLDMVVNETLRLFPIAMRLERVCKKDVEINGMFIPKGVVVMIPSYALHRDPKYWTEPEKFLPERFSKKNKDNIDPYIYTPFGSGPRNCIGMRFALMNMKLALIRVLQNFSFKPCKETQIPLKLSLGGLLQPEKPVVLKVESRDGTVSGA

[6] = Metabolic stability in dog alamethicin-activated microsomes assessed as conversion to acyl glucuronide form after 1 hr; format: ADME, Canis lupus familiaris, Microsome
Rattus norvegicus [7] = assay: Reduction of adipose triacylglycerol synthesis in 14 hrs fasted Han-Wistar rat assessed as decrease in ratio of [3H]palmitic acid incorporation in to TAG and DAG at 8 mg/kg, po after 1.5 hrs relative to control; format: functional; parameters: scale not given: the % may be the effect or the level left
Procedure, shortened: (§3)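 Male Han-Wistar rats (~300 g) on chow diet were given compound by oral gavage, suspended in HPMC/Tween. At 1.5 h they were anaesthetised with inactin and a bolus of [3H]-palmitic acid was given via a jugular cannula. Epididymal fat was taken 20 min later, homogenised in duplicate with [14C]-oleic acid internal standard, and lipids separated by HPLC. Result is % reduction of the TAG/DAG label ratio versus vehicle; n = 10.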

Rattus norvegicus [8] = assay: Reduction of plasma triacylglycerol excursion in 14 hrs fasted Han-Wistar rat at 0.1 mg/kg, po treated 2 hrs before bolus corn oil administration measured 1.5 hrs post corn oil challenge by oral lipid tolerance test relative to control; format: functional; parameters: scale not given: the % may be the effect or the level left
Procedure, shortened: (§4)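 Male Han-Wistar rats (~230 g) on chow diet were fasted 14 h and given compound by oral gavage, suspended in HPMC/Tween. A corn oil bolus (5 mL/kg) followed 2 h later. After 1.5 h, blood was drawn from the abdominal vena cava and plasma TAG measured colorimetrically (GPO-PAP). Result is % reduction versus vehicle-treated controls; n = 6.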

[9] = Volume of distribution at steady state in marmosets at 1 to 3 mg/kg; format: ADME, organism-based; parameters: dose 1-3 mg/kg; conditions: callitrichinae sp., in vivo; read-out: Vdss
[10] = Aqueous solubility at pH 7.4; format: physicochemical; conditions: buffer
[11] = Apparent permeability from apical to basolateral side in MDCK cells at 10 uM; format: ADME, cell-based, Canis lupus familiaris; conditions: dog, read-out: permeability; procedure, shortened: as §2
Plasma [12] = assay: Fraction unbound in human plasma by LC-UVMS; format: ADME, cell-free; procedure, shortened: as §1
Plasma [13] = assay: Fraction unbound in dog plasma by LC-UVMS; format: ADME, cell-free, Canis lupus familiaris; procedure, shortened: as §1
Mus musculus = assay: Inhibition of dietary-induced obesity in obese […] mouse model assessed as reduction in body weight at 20 mg/kg, po qd for 3 days relative to start weight; format: functional, organism-based; parameters: dose 20 mg/kg
Procedure, shortened: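 Female C57BL/6 mice fed high-calorie cafeteria diet for 15 weeks to about 29 g, randomized into groups of 12. Oral gavage (10 mL/kg) once daily for 3 days, 2 h before the dark phase. Body weight recorded daily before dosing and expressed as percent change from day 0, compared with vehicle-treated diet-matched controls.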

CYP1A2 = biological target: T1, CYP1A2 (Homo sapiens, UniProt P05177); assay: Inhibition of CYP1A2 at 30 uM; format: ADME
T1 sequence (P05177 whole entry): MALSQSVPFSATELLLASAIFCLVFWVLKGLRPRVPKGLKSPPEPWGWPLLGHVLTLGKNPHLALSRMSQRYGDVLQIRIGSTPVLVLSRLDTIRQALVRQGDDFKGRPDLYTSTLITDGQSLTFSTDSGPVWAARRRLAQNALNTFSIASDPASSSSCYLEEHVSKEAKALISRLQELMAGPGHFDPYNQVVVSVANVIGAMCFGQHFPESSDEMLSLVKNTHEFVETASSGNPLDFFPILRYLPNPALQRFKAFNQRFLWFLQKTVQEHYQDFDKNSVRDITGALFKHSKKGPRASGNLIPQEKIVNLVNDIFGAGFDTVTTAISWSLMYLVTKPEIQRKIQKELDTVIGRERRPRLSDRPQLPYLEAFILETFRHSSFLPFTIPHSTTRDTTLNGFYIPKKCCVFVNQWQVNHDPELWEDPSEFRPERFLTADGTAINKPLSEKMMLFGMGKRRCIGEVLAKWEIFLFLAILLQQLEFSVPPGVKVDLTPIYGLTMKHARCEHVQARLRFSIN

CYP2D6 = CYP2D6 (Homo sapiens, UniProt P10635); assay: Inhibition of CYP2D6 at 30 uM; format: ADME
CYP2D6, sequence (P10635 whole entry): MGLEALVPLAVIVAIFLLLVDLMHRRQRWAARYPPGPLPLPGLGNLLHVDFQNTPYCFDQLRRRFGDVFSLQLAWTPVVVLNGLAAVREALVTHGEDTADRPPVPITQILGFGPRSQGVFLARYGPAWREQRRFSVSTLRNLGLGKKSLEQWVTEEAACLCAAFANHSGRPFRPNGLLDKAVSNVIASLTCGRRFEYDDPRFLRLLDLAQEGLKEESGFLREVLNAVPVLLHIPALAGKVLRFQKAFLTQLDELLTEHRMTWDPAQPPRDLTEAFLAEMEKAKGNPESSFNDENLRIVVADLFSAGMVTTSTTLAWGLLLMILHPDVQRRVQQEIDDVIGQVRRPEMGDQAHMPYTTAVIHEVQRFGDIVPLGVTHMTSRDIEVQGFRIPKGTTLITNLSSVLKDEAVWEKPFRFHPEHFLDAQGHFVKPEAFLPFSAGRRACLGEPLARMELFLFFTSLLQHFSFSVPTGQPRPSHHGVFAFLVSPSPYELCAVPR

Rattus norvegicus [14] = assay: Reduction of adipose triacylglycerol synthesis in 14 hrs fasted Han-Wistar rat assessed as decrease in ratio of [3H]palmitic acid incorporation in to TAG and DAG at 3 mg/kg, po after 1.5 hrs relative to control; format: functional; parameters: scale not given: the % may be the effect or the level left; procedure, shortened: as §3
Rattus norvegicus [15] = assay: Reduction of plasma triacylglycerol excursion in 14 hrs fasted Han-Wistar rat at 0.3 mg/kg, po treated 2 hrs before bolus corn oil administration measured 1.5 hrs post corn oil challenge by oral lipid tolerance test relative to control; format: functional; parameters: scale not given: the % may be the effect or the level left; procedure, shortened: as §4
[16] = Volume of distribution at steady state in dog at 1 to 3 mg/kg; format: ADME, organism-based, Canis lupus familiaris; parameters: dose 1-3 mg/kg; conditions: in vivo, read-out: Vdss
[17] = Plasma clearance in dog at 1 to 3 mg/kg; format: ADME, organism-based, Canis lupus familiaris; parameters: dose 1-3 mg/kg
[18] = Half life in rat at 1 to 3 mg/kg, po; format: ADME, organism-based; parameters: dose 1-3 mg/kg, route oral; conditions: in vivo

Fu (Plasma [1]): 0.91% | Vd [2]: 0.7 L/kg | bioavailability [3]: 72% | half-life [4]: 9.9 h | Papp B→A at 10 µM [5]: 26 ×10⁻⁶ cm/s | Stability (Hepatocyte): 17% | inhibition at 30 µM (CYP3A4): < 25% | Stability [6]: 76% | Vd [9]: 0.88 L/kg | solubility [10]: 12 µM (≈ 5.05 µg/mL) | Papp A→B at 10 µM [11]: 18 ×10⁻⁶ cm/s | Fu (Plasma [12]): 1% | Fu (Plasma [13]): 0.6% | inhibition at 30 µM (CYP1A2): < 25% | inhibition at 30 µM (CYP2D6): < 25% | Vd [16]: 1 L/kg | clearance [17]: 3.3 mL/min/kg | half-life [18]: 5.4 h
SMILES: CC1(C)Oc2ncnc(N)c2N=C1c1ccc(C23CCC(CC(=O)O)(CC2)CC3)cc1
Activity (Rattus norvegicus [7]): 54% | Activity (Rattus norvegicus [8]): 38% | Activity (Mus musculus): Active | Activity (Rattus norvegicus [14]): 57% | Activity (Rattus norvegicus [15]): 57%
